Experiments:
[1] = biological target: Transient receptor potential cation channel subfamily V member 1 (Homo sapiens) (UniProt Q8NER1); assay: Antagonist activity at human TRPV1 expressed in HEK293T cells assessed as capsaicin-induced inward transient currents at 90 uM and -60 mV by whole cell patch-clamp method relative to control; assay type: cell-based; parameters: scale not given: the % may be the effect or the level left
In short: (§1)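 Whole-cell patch clamp, with TRPV1 current evoked by 1 μM capsaicin. Current was compared before and after 90 μM test agent using mean I−V curves, read at −60 mV. Remaining current was normalized to the steady-state peak current before treatment (100%), reported as mean ± SEM, n = 3–6.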

[2] = biological target: Calcium release-activated calcium channel protein 1 (Homo sapiens) (UniProt Q96D31); assay: Antagonist activity at human ORAI1 expressed in HEK293T cells assessed as […]-induced inwardly rectifying current at 90 uM and -120 mV by whole cell patch-clamp method relative to control; assay type: cell-based; parameters: scale not given: the % may be the effect or the level left
[3] = biological target: Calcium release-activated calcium channel protein 1 (Homo sapiens) (UniProt Q96D31); assay: Antagonist activity at human ORAI1 expressed in HEK293T cells assessed as inhibition of […]-induced inwardly rectifying current at 10 uM and -120 mV by whole cell patch-clamp method; assay type: cell-based
[4] = biological target: Transient receptor potential cation channel subfamily V member 1 (Homo sapiens) (UniProt Q8NER1); assay: Antagonist activity at human TRPV1 expressed in HEK293T cells assessed as inhibition of capsaicin-induced inward transient currents at 90 uM and -60 mV by whole cell patch-clamp method relative to control; assay type: cell-based; in short: as §1
[5] = biological target: Calcium release-activated calcium channel protein 1 (Homo sapiens) (UniProt Q96D31); assay: Antagonist activity at human ORAI1 expressed in HEK293T cells assessed as inhibition of […]-induced inwardly rectifying current at -120 mV by whole cell patch-clamp method; assay type: cell-based
[6] = biological target: Calcium release-activated calcium channel protein 1 (Homo sapiens) (UniProt Q96D31); assay: Antagonist activity at human ORAI1 expressed in HEK293T cells assessed as inhibition of […] induced inwardly rectifying current at 30 uM and -120 mV by whole cell patch-clamp method; assay type: cell-based
[7] = biological target: Calcium release-activated calcium channel protein 1 (Homo sapiens) (UniProt Q96D31); assay: Antagonist activity at human ORAI1 expressed in HEK293T cells assessed as inhibition of […]-induced inwardly rectifying current at 90 uM and -120 mV by whole cell patch-clamp method relative to control; assay type: cell-based
Homo sapiens [8] = organism: Homo sapiens; assay: Inhibition of SOCE signalling in human Jurkat-T cells assessed as reduction in alpha-CD3 induced cytoplasmic calcium concentration measured at every 2 sec interval by Fura-2 dye based fluorimetric analysis; assay type: cell-based
Homo sapiens [9] = organism: Homo sapiens; assay: Inhibition of SOCE signalling in human Jurkat-T cells assessed as reduction in alpha-CD3 induced cytoplasmic calcium concentration at 10 uM measured at every 2 sec interval by Fura-2 dye based fluorimetric analysis; assay type: cell-based; parameters: scale not given: the % may be the effect or the level left
Homo sapiens [10] = organism: Homo sapiens; assay: Inhibition of SOCE signalling in human Jurkat-T cells assessed as reduction in alpha-CD3 induced cytoplasmic calcium concentration at 30 uM measured at every 2 sec interval by Fura-2 dye based fluorimetric analysis; assay type: cell-based; parameters: scale not given: the % may be the effect or the level left
Homo sapiens [11] = organism: Homo sapiens; assay: Inhibition of SOCE signalling in human Jurkat-T cells assessed as reduction in alpha-CD3 induced cytoplasmic calcium concentration at 50 uM measured at every 2 sec interval by Fura-2 dye based fluorimetric analysis; assay type: cell-based; parameters: scale not given: the % may be the effect or the level left
B16-F10 [12] = assay: Inhibition of UV-induced melanogenesis in mouse B16F10 cells assessed as reduction in melanin level pretreated with compound prior to UVB exposure measured after 48 hrs by spectrophotometric method; assay type: functional, cell-based
In short: (§2)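 B16F10 murine melanoma cells were pretreated with test agent (7.5 or 15 μg/mL; reference ORAI1 inhibitor 3 μg/mL) before UVB exposure. Melanin content was measured 48 h later.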

B16-F10 [13] = assay: Inhibition of UV-induced melanogenesis in mouse B16F10 cells assessed as reduction in melanin level pretreated at 7.5 ug/ml prior to UVB exposure measured after 48 hrs by spectrophotometric method; assay type: functional; parameters: scale not given: the % may be the effect or the level left; in short: as §2
B16-F10 [14] = assay: Inhibition of UV-induced melanogenesis in mouse B16F10 cells assessed as reduction in melanin level pretreated at 15 ug/ml prior to UVB exposure measured after 48 hrs by spectrophotometric method; assay type: functional; parameters: scale not given: the % may be the effect or the level left; in short: as §2
B16-F10 [15] = assay: Cytotoxicity in mouse B16F10 cells at <15 ug/ml measured after 48 hrs by MTT assay; assay type: cell-based; details: b16-f10, 48 h
B16-F10 [16] = assay: Cytotoxicity in mouse B16F10 cells at <3 ug/ml measured after 48 hrs by MTT assay; assay type: cell-based; details: b16-f10, 48 h

Transient receptor potential cation channel subfamily V member 1 (Homo sapiens), sequence (Q8NER1 whole entry): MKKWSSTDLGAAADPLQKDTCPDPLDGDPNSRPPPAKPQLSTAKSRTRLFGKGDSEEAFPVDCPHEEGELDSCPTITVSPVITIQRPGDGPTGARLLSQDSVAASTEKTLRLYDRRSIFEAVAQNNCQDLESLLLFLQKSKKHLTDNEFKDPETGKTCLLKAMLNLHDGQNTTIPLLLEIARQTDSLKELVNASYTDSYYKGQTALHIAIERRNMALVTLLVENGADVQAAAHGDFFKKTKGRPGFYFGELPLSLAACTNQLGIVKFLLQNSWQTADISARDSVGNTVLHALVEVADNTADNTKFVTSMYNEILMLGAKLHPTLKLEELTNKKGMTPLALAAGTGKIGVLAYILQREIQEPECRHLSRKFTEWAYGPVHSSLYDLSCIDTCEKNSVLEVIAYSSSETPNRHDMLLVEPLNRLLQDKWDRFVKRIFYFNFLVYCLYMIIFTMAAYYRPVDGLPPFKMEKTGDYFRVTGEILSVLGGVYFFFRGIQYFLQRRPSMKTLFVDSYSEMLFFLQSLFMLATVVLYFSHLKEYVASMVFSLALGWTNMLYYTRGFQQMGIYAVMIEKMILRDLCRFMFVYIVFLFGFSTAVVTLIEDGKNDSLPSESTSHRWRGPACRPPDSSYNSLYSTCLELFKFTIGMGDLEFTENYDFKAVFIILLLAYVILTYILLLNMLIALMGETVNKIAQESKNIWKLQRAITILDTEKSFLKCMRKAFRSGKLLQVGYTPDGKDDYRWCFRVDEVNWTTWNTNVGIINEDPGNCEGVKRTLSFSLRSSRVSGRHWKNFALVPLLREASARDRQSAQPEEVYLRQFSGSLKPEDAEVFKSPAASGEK
Calcium release-activated calcium channel protein 1 (Homo sapiens), sequence (Q96D31 whole entry, looked up): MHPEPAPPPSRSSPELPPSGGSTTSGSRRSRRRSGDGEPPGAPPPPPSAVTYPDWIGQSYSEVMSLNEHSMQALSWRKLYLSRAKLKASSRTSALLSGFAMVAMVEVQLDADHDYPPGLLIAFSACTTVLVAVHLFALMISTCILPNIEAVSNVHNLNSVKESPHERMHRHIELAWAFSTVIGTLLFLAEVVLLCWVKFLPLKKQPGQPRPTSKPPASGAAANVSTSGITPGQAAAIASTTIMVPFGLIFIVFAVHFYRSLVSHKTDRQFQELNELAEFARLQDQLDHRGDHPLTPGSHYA

Question: Which results are given for `C=C1C2CCC(C2)C1(C)C` (centres undefined)?
Answer: Activity [1]: 115%; Activity [2]: 79%

Question: Which Activity [1] does the source give for `C=C1CC[C@H]2O[C@]2(C)CC[C@@H]2[C@@H]1CC2(C)C` here?
Answer: 45%

Question: And the Activity [2]?
Answer: 44%

Question: `C=C(C)[C@@H]1CCC2=CCC[C@@H](C)[C@]2(C)C1` was tested. Which inhibition [3] did it give?
Answer: 13%

Question: What about the inhibition [4] of the same compound?
Answer: 69%

Question: And the Activity [1]?
Answer: 31%

Question: And the inhibition [5]?
Answer: Dose-dependent effect

Question: And the inhibition [6]?
Answer: 45%

Question: What about the inhibition [7] of the same compound?
Answer: 94 to 95%

Question: What about the Activity [2] of the same compound?
Answer: 5%

Question: And the Activity (Homo sapiens [8])?
Answer: Dose-dependent effect

Question: What about the Activity (Homo sapiens [9]) of the same compound?
Answer: 53%

Question: What about the Activity (Homo sapiens [10]) of the same compound?
Answer: 75%

Question: What about the Activity (Homo sapiens [11]) of the same compound?
Answer: 85%

Question: What about the Activity (B16-F10 [12]) of the same compound?
Answer: Dose-dependent effect

Question: And the Activity (B16-F10 [13])?
Answer: 94.82%

Question: What about the Activity (B16-F10 [14]) of the same compound?
Answer: 82.66%

Question: What about the Activity (B16-F10 [15]) of the same compound?
Answer: Non-Toxic

Question: With `Cc1nnsc1C(=O)Nc1ccc(-n2nc(C(F)(F)F)cc2C(F)(F)F)cc1` as the compound, how does the Activity (B16-F10 [16]) read?
Answer: Non-Toxic

Question: Which Activity [1] does the source give for `C=C(C)[C@@H]1CCC2=CC(=O)C[C@@H](C)[C@]2(C)C1` here?
Answer: 176%

Question: And the Activity [2]?
Answer: 53%

Question: Which results are given for `C=C(C)[C@@H]1CC[C@@]2(C)CCC(=O)C(C)=C2C1`?
Answer: Activity [1]: 94%; Activity [2]: 50%

From ChEMBL document CHEMBL4477174, “Valencene from the Rhizomes of Cyperus rotundus Inhibits Skin Photoaging-Related Ion Channels and UV-Induced Melanogenesis in B16F10 Melanoma Cells” (J Nat Prod, 2016)
